Reference: publication PMC12394810 (RSC Advances, 2025)

Assays:
Format in all cases: cell-based
[1] = system: SKBR-3 (human breast cancer cell line); experiment: MTT cytotoxicity assay, SKBR-3; conditions: SK-BR-3, 48 h, read-out: IC50 SKBR-3
Summary of the method: (§1)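 ATCC cells grown in DMEM with 10% FBS, 2 mM L-glutamine and 100 μg/mL penicillin–streptomycin at 37 °C, 5% CO2. Medium refreshed, 10 μL of 12 mM MTT stock added, then 4 h in the dark at 37 °C. Formazan dissolved in DMSO and read at 570 nm against media-only blanks. Three independent experiments; IC50 by linear regression.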

[2] = system: HEK-293 (human embryonic kidney cell line); experiment: MTT cytotoxicity assay, HEK-293; conditions: HEK293, 48 h, read-out: IC50 HEK-293
[3] = system: HepG2 (Human hematoma cell line); experiment: MTT cytotoxicity assay, HEPG2; conditions: HepG2, 48 h, read-out: IC50 HEPG2
Summary of the method: as §1

[4] = system: DU145 (human prostate cell line); experiment: MTT cytotoxicity assay, DU145; conditions: DU-145, 48 h, read-out: IC50 DU145
Summary of the method: as §1

[5] = system: erythrocytes (heparinized human blood); experiment: Erythrocyte osmotic fragility; conditions: 1 μL of 10 mg mL^−1 stock, 37 °C, 30 min
[6] = system: Candida tropicalis MTCC 230; experiment: Agar well diffusion, antifungal; conditions: 1 mg/mL, 18 hrs
Summary of the method: (§2)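 Fungal strains kept like the bacteria (Mueller–Hinton media) but at 30 °C. Agar well diffusion per CLSI (2012): inoculum spread over the agar, 6–8 mm wells punched, and 20–100 μL test compound added per well. Plates incubated at 30 °C and zone of inhibition diameter read in mm.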

[7] = system: Candida albicans MTCC 227; experiment: Agar well diffusion, antifungal
Summary of the method: as §2

Structure (SMILES) | IC50 [1] | IC50 [2] | IC50 [3] | IC50 [4] | MEF50 (Mean Erythrocyte Fragility; concentration of PBS at which 50% of erythrocytes undergo hemolysis) [5] | Zone of inhibition Candida tropicalis [6] | Zone of inhibition Candida albicans ([7]; 1 mg/mL, 18 hrs) | zone of inhibition at 1000 µg/mL ([7]; Candida albicans, MTCC227, 18 h, read-out: Zone of inhibition Candida albicans)
O=C(/C=C/C=C/c1ccccc1)c1ccccc1O [Compound 3, (2E,4E)-1-(2-hydroxyphenyl)-5-phenylpenta-2,4-dien-1-one] | 20.8 ± 4.1 µM | 67.4 ± 9.1 µM | 40.1 ± 2 µM | 83.5 ± 7.3 µM | – | – | – | –
O=C(/C=C/C=C/c1ccccc1)c1ccccc1OCc1ccc(Cl)c(Cl)c1 [Compound 5b, (2E,4E)-1-(2-((3,4-dichlorobenzyl)oxy)phenyl)-5-phenylpenta-2,4-dien-1-one] | 22.4 ± 2.4 µM | 20.4 ± 1.6 µM | 9.19 ± 0.6 µM | 17.9 ± 3.4 µM | 0.538 | – | – | –
CCCCCCOc1ccccc1C(=O)/C=C/C=C/c1ccccc1 [Compound 5l, (2E,4E)-1-(2-(Hexyloxy)phenyl)-5-phenylpenta-2,4-dien-1-one] | 23.5 ± 4.1 µM | 98 ± 10.1 µM | 46.7 ± 2.2 µM | 29 ± 2.1 µM | – | showed activity | showed activity | 8 mm
CCCCCOc1ccccc1C(=O)/C=C/C=C/c1ccccc1 [Compound 5m, (2E,4E)-1-(2-(Pentyloxy)phenyl)-5-phenylpenta-2,4-dien-1-one] | 125 ± 6 µM | 104 ± 7.3 µM | 33.2 ± 0.7 µM | 126.8 ± 0.2 µM | – | – | – | –
O=C(/C=C/C=C/c1ccccc1)c1ccccc1OCc1ccc(Br)cc1 [Compound 5g, (2E,4E)-1-(2-((4-Bromobenzyl)oxy)phenyl)-5-phenylpenta-2,4-dien-1-one] | 15.7 ± 2.8 µM | 27.6 ± 4.2 µM | 25.8 ± 1.6 µM | 16.9 ± 2.3 µM | – | – | – | –
O=C(/C=C/C=C/c1ccccc1)c1ccccc1OCc1ccccc1Cl [Compound 5d, (2E,4E)-1-(2-((2-Chlorobenzyl)oxy)phenyl)-5-phenylpenta-2,4-dien-1-one] | 75.9 ± 4.8 µM | 203 ± 5.3 µM | 41.4 ± 3.9 µM | 46.1 ± 1.1 µM | – | – | – | –
Cc1ccc(COc2ccccc2C(=O)/C=C/C=C/c2ccccc2)cc1 [Compound 5j, (2E,4E)-1-(2-((4-Methylbenzyl)oxy)phenyl)-5-phenylpenta-2,4-dien-1-one] | 7.87 ± 2.1 µM | 23.6 ± 1.4 µM | 25.7 ± 1.5 µM | 21.3 ± 5.6 µM | – | – | – | –
N#Cc1ccccc1COc1ccccc1C(=O)/C=C/C=C/c1ccccc1 [Compound 5i, 2-((2-((2E,4E)-5-Phenylpenta-2,4-dienoyl)phenoxy)methyl) benzonitrile] | 75.3 ± 2.1 µM | 48.2 ± 5 µM | 42 ± 2.1 µM | 68.4 ± 2.8 µM | – | – | – | –
O=C(/C=C/C=C/c1ccccc1)c1ccccc1OCc1ccccc1 [Compound 5k, (2E,4E)-1-(2-(Benzyloxy)phenyl)-5-phenylpenta-2,4-dien-1-one] | 80.3 ± 8.7 µM | 109.4 ± 0.7 µM | 46.6 ± 1.4 µM | 55.6 ± 3.7 µM | – | – | – | –
